Laboratory results taken from ChEMBL document CHEMBL3259774, “Antimycobacterial activity of chiral aminoalcohols with camphane scaffold” (Eur J Med Chem, 2014).
In brackets after ≈: the same amount, converted by molar mass.

tested on: Mycobacterium tuberculosis; assay: Antimycobacterial activity against rifampicin and isoniazid-resistant Mycobacterium tuberculosis 43 assessed as growth inhibition; type: functional
How it was run: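 MDR strain 43, resistant to rifampicin and isoniazid, was a clinical isolate from an HIV-negative Bulgarian adult with pulmonary TB. Tested by the Canetti proportion method on Löwenstein–Jensen medium, with compound in DMSO added before coagulation. Colonies were compared with drug-free control as percent inhibition. MIC is the lowest concentration giving complete inhibition (0% growth).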

For CC1(C)[C@@H]2CC[C@@]1([C@@H](O)CN1CCN(c3ccc(F)cc3)CC1)C(=O)C2, which MIC is on record?
The MIC was 0.55 µM (≈ 0.198 µg/mL).

For CC1(C)[C@@H]2CC[C@@]1([C@H](O)CN1CCN(c3ccc(F)cc3)CC1)C(=O)C2, which MIC is on record?
The MIC was 0.55 µM (≈ 0.198 µg/mL).

CC1(C)[C@@H]2CC[C@@]1([C@@H](O)CN1CCOCC1)C(=O)C2 was tested. Which MIC did it give?
The MIC was > 18.7 µM.

Which MIC does the source give for CC1(C)[C@@H]2CC[C@@]1([C@H](O)CN1CCN(c3ccc(Cl)cc3)CC1)C(=O)C2 here?
Its MIC is 0.27 µM (≈ 0.102 µg/mL).

For CC1CCN(C[C@@H](O)[C@]23CC[C@H](CC2=O)C3(C)C)CC1, which MIC is on record?
Its MIC is 0.72 µM (≈ 0.201 µg/mL).

CC1(C)[C@@H]2CC[C@@]1([C@@H](O)CN1CCCCC1)C(=O)C2 was tested. Which MIC did it give?
Its MIC is 18.9 µM (≈ 5.02 µg/mL).
